Test results published in ChEMBL document CHEMBL1136635, “Modification of the N-terminus of peptidomimetic protein tyrosine phosphatase 1B (PTP1B) inhibitors: identification of analogues with cellular activity” (Bioorg Med Chem Lett, 2003).

Biological target: Receptor-type tyrosine-protein phosphatase F (Homo sapiens) (UniProt P10586)
Assay: Inhibitory activity against phosphatase (LAR) at a concentration of 100 uM
Summary of the method: (§1)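 Purified recombinant human enzyme constructs; PTP1B is a C-terminally truncated soluble form, tested alongside LAR and SHP-2. Activity is read as the initial rate of p-nitrophenyl phosphate (pNPP) hydrolysis and reported as percent inhibition. PTP1B is tested at 100, 10 and 1 µM, or 10 and 1 µM in the salicylate series; LAR and SHP-2 at 100 µM.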

Sequence of Receptor-type tyrosine-protein phosphatase F (Homo sapiens) (P10586 whole entry): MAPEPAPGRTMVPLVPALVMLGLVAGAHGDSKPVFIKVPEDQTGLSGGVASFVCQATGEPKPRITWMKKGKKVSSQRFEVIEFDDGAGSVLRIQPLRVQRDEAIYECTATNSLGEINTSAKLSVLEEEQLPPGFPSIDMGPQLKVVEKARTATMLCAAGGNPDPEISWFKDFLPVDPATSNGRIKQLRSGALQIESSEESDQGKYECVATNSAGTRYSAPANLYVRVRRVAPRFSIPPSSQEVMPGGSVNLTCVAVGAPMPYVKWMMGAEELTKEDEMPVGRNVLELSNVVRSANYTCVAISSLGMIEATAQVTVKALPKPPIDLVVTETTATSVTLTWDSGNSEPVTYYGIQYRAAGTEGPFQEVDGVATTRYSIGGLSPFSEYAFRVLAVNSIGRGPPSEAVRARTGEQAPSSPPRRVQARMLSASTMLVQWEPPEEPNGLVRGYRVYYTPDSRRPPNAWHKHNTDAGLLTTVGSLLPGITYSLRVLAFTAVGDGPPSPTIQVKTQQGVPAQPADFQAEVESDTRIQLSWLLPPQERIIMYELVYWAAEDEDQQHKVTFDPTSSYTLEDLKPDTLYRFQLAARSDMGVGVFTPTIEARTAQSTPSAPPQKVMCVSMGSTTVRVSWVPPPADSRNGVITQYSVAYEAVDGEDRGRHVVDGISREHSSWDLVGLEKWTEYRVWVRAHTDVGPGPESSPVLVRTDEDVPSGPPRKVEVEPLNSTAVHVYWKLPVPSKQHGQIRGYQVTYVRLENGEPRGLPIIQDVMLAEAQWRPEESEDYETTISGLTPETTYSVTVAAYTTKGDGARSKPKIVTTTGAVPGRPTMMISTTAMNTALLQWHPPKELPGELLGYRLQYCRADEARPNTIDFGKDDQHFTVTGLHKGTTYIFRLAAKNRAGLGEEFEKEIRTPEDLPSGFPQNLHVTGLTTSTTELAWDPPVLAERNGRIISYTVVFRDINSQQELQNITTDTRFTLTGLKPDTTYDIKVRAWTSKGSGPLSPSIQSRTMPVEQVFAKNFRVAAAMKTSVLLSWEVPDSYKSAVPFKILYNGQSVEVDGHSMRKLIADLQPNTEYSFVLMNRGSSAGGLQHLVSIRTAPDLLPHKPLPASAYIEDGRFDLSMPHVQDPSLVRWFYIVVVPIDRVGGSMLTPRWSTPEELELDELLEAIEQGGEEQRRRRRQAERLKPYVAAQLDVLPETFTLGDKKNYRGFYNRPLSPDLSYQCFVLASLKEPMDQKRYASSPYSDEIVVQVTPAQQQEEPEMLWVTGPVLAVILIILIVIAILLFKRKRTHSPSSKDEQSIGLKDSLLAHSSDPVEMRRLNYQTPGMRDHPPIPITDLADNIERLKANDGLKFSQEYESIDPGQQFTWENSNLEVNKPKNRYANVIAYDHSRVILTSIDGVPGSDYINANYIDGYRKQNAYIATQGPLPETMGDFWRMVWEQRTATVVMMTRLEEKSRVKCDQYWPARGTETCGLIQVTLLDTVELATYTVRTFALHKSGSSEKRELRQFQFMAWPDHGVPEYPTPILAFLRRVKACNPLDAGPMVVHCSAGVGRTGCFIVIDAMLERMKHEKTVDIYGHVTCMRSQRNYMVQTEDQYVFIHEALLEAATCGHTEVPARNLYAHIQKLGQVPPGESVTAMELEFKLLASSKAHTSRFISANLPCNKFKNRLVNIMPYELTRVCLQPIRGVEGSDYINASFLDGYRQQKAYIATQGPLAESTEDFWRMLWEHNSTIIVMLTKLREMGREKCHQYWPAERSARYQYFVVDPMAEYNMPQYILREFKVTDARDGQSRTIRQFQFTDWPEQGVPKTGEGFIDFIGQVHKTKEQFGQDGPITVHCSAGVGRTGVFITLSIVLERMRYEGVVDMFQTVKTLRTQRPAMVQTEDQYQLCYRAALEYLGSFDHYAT

SMILES | inhibition
CCCCCNC(=O)[C@H](Cc1ccc(OC(C(=O)O)C(=O)O)cc1)NC(=O)[C@H](Cc1cccc2ccccc12)NC(=O)OC(C)(C)C | 34%
CCCCCNC(=O)[C@H](Cc1ccc(OC(C(=O)O)C(=O)O)cc1)NC(=O)[C@H](Cc1c[nH]c2ccccc12)NC(=O)OC(C)(C)C | 18%
CCCCCNC(=O)[C@H](Cc1ccc(OC(C(=O)O)C(=O)O)cc1)NC(=O)[C@H](CC[S+](C)[O-])NC(=O)OC(C)(C)C (stereo partly specified) | 0%
CCCCCNC(=O)[C@H](Cc1ccc(OC(C(=O)O)C(=O)O)cc1)NC(=O)[C@H](Cc1ccccc1)NC(=O)CCOC | 6%
CCCCCNC(=O)[C@H](Cc1ccc(OC(C(=O)O)C(=O)O)cc1)NC(=O)[C@H](CC1CCCCC1)NC(=O)OC(C)(C)C | 4%
CCCCCNC(=O)[C@H](Cc1ccc(OC(C(=O)O)C(=O)O)cc1)NC(=O)[C@H](CC(N)=O)NC(=O)OC(C)(C)C | 0%

Tested on: not listed separately
Assay: Uptake of 2-DOG (2-deoxyglucose) into L6 myocytes in the presence of half-maximal concentration of insulin at 100 uM
Type: functional, Rattus norvegicus
Summary of the method: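 L6 myotubes are exposed to compound at 100 µM with 10 nM insulin, a dose eliciting about 50% of maximal uptake. The initial rate of 2-[3H]deoxyglucose uptake is measured, with L-[14C]glucose marking extracellular space, and normalized to recovered lysate protein. Net insulin-dependent transport with inhibitor is expressed as a percent of that without inhibitor.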

SMILES | Control Uptake
CCCCCNC(=O)[C@H](Cc1ccc(OC(C(=O)O)C(=O)O)cc1)NC(=O)[C@H](Cc1cccc2ccccc12)NC(=O)OC(C)(C)C | 84%
CCCCCNC(=O)[C@H](Cc1ccc(OC(C(=O)O)C(=O)O)cc1)NC(=O)[C@H](Cc1c[nH]c2ccccc12)NC(=O)OC(C)(C)C | 92%
CCCCCNC(=O)[C@H](Cc1ccc(OC(C(=O)O)C(=O)O)cc1)NC(=O)[C@H](CC[S+](C)[O-])NC(=O)OC(C)(C)C (stereo partly specified) | 70%
CCCCCNC(=O)[C@H](Cc1ccc(OC(C(=O)O)C(=O)O)cc1)NC(=O)[C@H](Cc1ccccc1)NC(=O)CCOC | 104%
CCCCCNC(=O)[C@H](Cc1ccc(OC(C(=O)O)C(=O)O)cc1)NC(=O)[C@H](CC1CCCCC1)NC(=O)OC(C)(C)C | 93%
CCCCCNC(=O)[C@H](Cc1ccc(OC(C(=O)O)C(=O)O)cc1)NC(=O)[C@H](CC(N)=O)NC(=O)OC(C)(C)C | 110%

Biological target: T1, Tyrosine-protein phosphatase non-receptor type 11 (Homo sapiens) (UniProt Q06124)
T1 sequence (whole entry): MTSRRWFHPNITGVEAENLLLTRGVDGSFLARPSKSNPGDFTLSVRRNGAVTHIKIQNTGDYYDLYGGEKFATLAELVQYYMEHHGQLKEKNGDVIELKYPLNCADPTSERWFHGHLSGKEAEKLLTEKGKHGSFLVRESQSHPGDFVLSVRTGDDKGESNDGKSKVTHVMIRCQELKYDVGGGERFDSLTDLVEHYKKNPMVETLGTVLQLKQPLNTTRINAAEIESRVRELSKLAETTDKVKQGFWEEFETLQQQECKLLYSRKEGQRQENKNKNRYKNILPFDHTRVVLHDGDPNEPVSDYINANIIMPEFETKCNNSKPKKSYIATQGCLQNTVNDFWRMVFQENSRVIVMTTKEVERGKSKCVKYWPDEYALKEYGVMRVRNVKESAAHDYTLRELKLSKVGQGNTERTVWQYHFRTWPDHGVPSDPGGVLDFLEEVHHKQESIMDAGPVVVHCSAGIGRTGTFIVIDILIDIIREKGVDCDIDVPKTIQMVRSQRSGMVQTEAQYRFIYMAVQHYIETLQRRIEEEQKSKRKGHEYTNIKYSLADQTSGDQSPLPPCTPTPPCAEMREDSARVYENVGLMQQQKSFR
Assay: Inhibition of recombinant human phosphatase (SHP-2) at a concentration of 100 uM
Summary of the method: as §1

SMILES | inhibition
CCCCCNC(=O)[C@H](Cc1ccc(OC(C(=O)O)C(=O)O)cc1)NC(=O)[C@H](Cc1cccc2ccccc12)NC(=O)OC(C)(C)C | 8%
CCCCCNC(=O)[C@H](Cc1ccc(OC(C(=O)O)C(=O)O)cc1)NC(=O)[C@H](Cc1c[nH]c2ccccc12)NC(=O)OC(C)(C)C | 9%
CCCCCNC(=O)[C@H](Cc1ccc(OC(C(=O)O)C(=O)O)cc1)NC(=O)[C@H](CC[S+](C)[O-])NC(=O)OC(C)(C)C (stereo partly specified) | 6%
CCCCCNC(=O)[C@H](Cc1ccc(OC(C(=O)O)C(=O)O)cc1)NC(=O)[C@H](Cc1ccccc1)NC(=O)CCOC | 11%
CCCCCNC(=O)[C@H](Cc1ccc(OC(C(=O)O)C(=O)O)cc1)NC(=O)[C@H](CC1CCCCC1)NC(=O)OC(C)(C)C | 0%
CCCCCNC(=O)[C@H](Cc1ccc(OC(C(=O)O)C(=O)O)cc1)NC(=O)[C@H](CC(N)=O)NC(=O)OC(C)(C)C | 8%

Biological target: T2, Tyrosine-protein phosphatase non-receptor type 1 (Homo sapiens) (UniProt P18031)
T2 sequence (whole entry): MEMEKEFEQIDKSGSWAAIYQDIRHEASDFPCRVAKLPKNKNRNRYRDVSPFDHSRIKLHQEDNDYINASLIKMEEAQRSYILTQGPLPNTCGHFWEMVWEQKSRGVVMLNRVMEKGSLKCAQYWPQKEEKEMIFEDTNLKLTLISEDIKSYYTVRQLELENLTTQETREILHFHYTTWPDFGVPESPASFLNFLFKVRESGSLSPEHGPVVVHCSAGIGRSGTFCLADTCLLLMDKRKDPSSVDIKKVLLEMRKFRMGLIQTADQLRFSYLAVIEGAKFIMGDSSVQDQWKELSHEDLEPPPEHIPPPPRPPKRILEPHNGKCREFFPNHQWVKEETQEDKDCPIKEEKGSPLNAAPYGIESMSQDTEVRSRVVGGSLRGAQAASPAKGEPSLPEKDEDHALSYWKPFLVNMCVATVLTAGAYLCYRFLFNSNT
Assay: Inhibitory activity against human protein tyrosine phosphatase 1B (PTP1B) at a concentration of 1 uM
Summary of the method: as §1

SMILES | inhibition
CCCCCNC(=O)[C@H](Cc1ccc(OC(C(=O)O)C(=O)O)cc1)NC(=O)[C@H](Cc1cccc2ccccc12)NC(=O)OC(C)(C)C | 3%
CCCCCNC(=O)[C@H](Cc1ccc(OC(C(=O)O)C(=O)O)cc1)NC(=O)[C@H](Cc1c[nH]c2ccccc12)NC(=O)OC(C)(C)C | 10%
CCCCCNC(=O)[C@H](Cc1ccc(OC(C(=O)O)C(=O)O)cc1)NC(=O)[C@H](CC[S+](C)[O-])NC(=O)OC(C)(C)C (stereo partly specified) | 7%
CCCCCNC(=O)[C@H](Cc1ccc(OC(C(=O)O)C(=O)O)cc1)NC(=O)[C@H](Cc1ccccc1)NC(=O)CCOC | 19%
CCCCCNC(=O)[C@H](Cc1ccc(OC(C(=O)O)C(=O)O)cc1)NC(=O)[C@H](CC1CCCCC1)NC(=O)OC(C)(C)C | 1%
CCCCCNC(=O)[C@H](Cc1ccc(OC(C(=O)O)C(=O)O)cc1)NC(=O)[C@H](CC(N)=O)NC(=O)OC(C)(C)C | 9%

Biological target: T2, Tyrosine-protein phosphatase non-receptor type 1 (Homo sapiens)
Assay: Inhibitory activity against human protein tyrosine phosphatase 1B (PTP1B) at a concentration of 100 uM
Summary of the method: as §1

SMILES | inhibition
CCCCCNC(=O)[C@H](Cc1ccc(OC(C(=O)O)C(=O)O)cc1)NC(=O)[C@H](Cc1cccc2ccccc12)NC(=O)OC(C)(C)C | 86%
CCCCCNC(=O)[C@H](Cc1ccc(OC(C(=O)O)C(=O)O)cc1)NC(=O)[C@H](Cc1c[nH]c2ccccc12)NC(=O)OC(C)(C)C | 89%
CCCCCNC(=O)[C@H](Cc1ccc(OC(C(=O)O)C(=O)O)cc1)NC(=O)[C@H](CC[S+](C)[O-])NC(=O)OC(C)(C)C (stereo partly specified) | 67%
CCCCCNC(=O)[C@H](Cc1ccc(OC(C(=O)O)C(=O)O)cc1)NC(=O)[C@H](Cc1ccccc1)NC(=O)CCOC | 94%
CCCCCNC(=O)[C@H](Cc1ccc(OC(C(=O)O)C(=O)O)cc1)NC(=O)[C@H](CC1CCCCC1)NC(=O)OC(C)(C)C | 88%
CCCCCNC(=O)[C@H](Cc1ccc(OC(C(=O)O)C(=O)O)cc1)NC(=O)[C@H](CC(N)=O)NC(=O)OC(C)(C)C | 85%

Biological target: T2, Tyrosine-protein phosphatase non-receptor type 1 (Homo sapiens)
Assay: Inhibitory activity against human protein tyrosine phosphatase 1B (PTP1B) at a concentration of 10 uM
Summary of the method: as §1

SMILES | inhibition
CCCCCNC(=O)[C@H](Cc1ccc(OC(C(=O)O)C(=O)O)cc1)NC(=O)[C@H](Cc1cccc2ccccc12)NC(=O)OC(C)(C)C | 33%
CCCCCNC(=O)[C@H](Cc1ccc(OC(C(=O)O)C(=O)O)cc1)NC(=O)[C@H](Cc1c[nH]c2ccccc12)NC(=O)OC(C)(C)C | 44%
CCCCCNC(=O)[C@H](Cc1ccc(OC(C(=O)O)C(=O)O)cc1)NC(=O)[C@H](CC[S+](C)[O-])NC(=O)OC(C)(C)C (stereo partly specified) | 21%
CCCCCNC(=O)[C@H](Cc1ccc(OC(C(=O)O)C(=O)O)cc1)NC(=O)[C@H](Cc1ccccc1)NC(=O)CCOC | 65%
CCCCCNC(=O)[C@H](Cc1ccc(OC(C(=O)O)C(=O)O)cc1)NC(=O)[C@H](CC1CCCCC1)NC(=O)OC(C)(C)C | 18%
CCCCCNC(=O)[C@H](Cc1ccc(OC(C(=O)O)C(=O)O)cc1)NC(=O)[C@H](CC(N)=O)NC(=O)OC(C)(C)C | 40%
